The text below walks through data of ChEMBL document CHEMBL1144766, “Discovery of quinolinediones exhibiting a heat shock response and angiogenesis inhibition” (J Med Chem, 2008).

Data set [1] is described as follows: (§1) Cytotoxicity against human NCI60 cells. The class given is functional. As to conditions: for TGI: read-out: Log TGI (converted).
In data set [2] the target is Heat shock protein HSP 90-beta (Homo sapiens) (UniProt P08238). The data set can be described thus: Binding affinity to N-terminal ATP binding site of Hsp90 at 100 uM after 30 mins. A digest of the protocol:
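Compounds were made up in DMSO at 35 mM (stock) just before use and added to whole cell lysates at 100 µM final. Lysates were held on ice for 30 min, then incubated with geldanamycin-derivatized agarose beads at 4 °C with rocking for 60 min. Beads were washed, and eluted proteins were run on gels and blotted for Hsp90. Loss of the Hsp90 band indicated competition.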

A further data set deals with NCI60. The description is as §1. The class given is functional.
Data set [3] deals with HUVEC. The experiment in a line: Antiangiogenic activity in HUVEC assessed as cord length at 0.1 ug/ml after 24 hrs relative to control. As to conditions: Homo sapiens. The class given is functional, cell-based. The gist of the method:
(§2)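 HUVEC grown in EGM-2. Matrigel was gelled in wells (15 min room temperature, then 30 min at 37 °C) and seeded with HUVEC at 2 × 10⁵ cells/mL. Compound was added in culture medium. After 24 h, cords and junctions were imaged by inverted microscope and digital camera. Cord length and junction number were measured relative to untreated controls.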

Data set [4] deals with HUVEC. The experiment in a line: Effect on HUVEC growth at 10 ug/ml relative to control. The class given is functional, Homo sapiens.
Data set [5] deals with HUVEC. The experiment in a line: Effect on HUVEC growth at 0.1 ug/ml relative to control. The class given is functional, Homo sapiens.
The next data set deals with MCF7. The experiment in a line: Growth inhibition of human MCF7 cells after 48 hrs by sulforhodamine B assay. The class given is functional. A digest of the protocol: (§3)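 Sulforhodamine B assay. Cells were seeded and incubated 24 h, then exposed to serial compound dilutions for 48 h. Plates were fixed with trichloroacetic acid, stained with SRB and read for optical density. GI50 was calculated from the OD data as the concentration giving 50% reduction in net protein increase. HUVEC were grown in EGM-2.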
(In SRB staining, fixed cells bind dye roughly in proportion to their protein.)

Data set [6] relates to HUVEC. The data set can be described thus: Effect on HUVEC growth at 0.001 ug/ml relative to control. The class given is functional, Homo sapiens.
Data set [7] concerns HUVEC. The data set can be described thus: Effect on HUVEC growth at 0.01 ug/ml relative to control. The class given is functional, Homo sapiens.
Data set [8] concerns HUVEC. The data set can be described thus: Effect on HUVEC growth at 1.0 ug/ml relative to control. The class given is functional, Homo sapiens.
Data set [9] concerns HUVEC. The data set can be described thus: Antiangiogenic activity in HUVEC assessed as number of junctions at 0.1 ug/ml after 24 hrs relative to control. The class given is functional, Homo sapiens. A digest of the protocol: as §2
The next data set concerns NCI-H460. The data set can be described thus: Growth inhibition of human NCI-H460 cells after 48 hrs by sulforhodamine B assay. The class given is functional. A digest of the protocol: as §3
In data set [10] the test system is HUVEC. The data set can be described thus: Antiangiogenic activity in HUVEC assessed as number of junctions at 1.0 ug/ml after 24 hrs relative to control. The class given is functional, Homo sapiens. A digest of the protocol:
as §2

Data set [11] concerns HUVEC. The data set can be described thus: Antiangiogenic activity in HUVEC assessed as cord length at 1.0 ug/ml after 24 hrs relative to control. The conditions noted are these: Homo sapiens. The class given is functional, cell-based. A digest of the protocol: as §2
The subject of data set [12] is HUVEC. The data set can be described thus: Antiangiogenic activity in HUVEC assessed as number of junctions at 0.001 ug/ml after 24 hrs relative to control. The class given is functional, cell-based. As to conditions: Homo sapiens. A digest of the protocol:
as §2

Data set [13] deals with HUVEC. The data set can be described thus: Growth inhibition of HUVEC after 48 hrs by sulforhodamine B assay. The conditions noted are these: human. The class given is cell-based. A digest of the protocol: as §3
Data set [14] relates to HUVEC. The data set can be described thus: Antiangiogenic activity in HUVEC assessed as number of junctions at 0.01 ug/ml after 24 hrs relative to control. The class given is functional, Homo sapiens. A digest of the protocol:
as §2

Data set [15] concerns HUVEC. The data set can be described thus: Antiangiogenic activity in HUVEC assessed as cord length at 0.01 ug/ml after 24 hrs relative to control. The conditions noted are these: Homo sapiens. The class given is functional, cell-based. The gist of the method: as §2
Data set [16] relates to HUVEC. The data set can be described thus: Antiangiogenic activity in HUVEC assessed as cord length at 0.001 ug/ml after 24 hrs relative to control. The class given is functional, cell-based. As to conditions: Homo sapiens. A digest of the protocol:
as §2

Data set [17] deals with HUVEC. The experiment in a line: Antiangiogenic activity in HUVEC assessed as cord length at 10 ug/ml after 24 hrs relative to control. The class given is functional, Homo sapiens. The gist of the method:
as §2

Calls of active or inactive are those of the source. The calls are words filed in the database; no cut-off is given here.

Heat shock protein HSP 90-beta (Homo sapiens), sequence (P08238 whole entry): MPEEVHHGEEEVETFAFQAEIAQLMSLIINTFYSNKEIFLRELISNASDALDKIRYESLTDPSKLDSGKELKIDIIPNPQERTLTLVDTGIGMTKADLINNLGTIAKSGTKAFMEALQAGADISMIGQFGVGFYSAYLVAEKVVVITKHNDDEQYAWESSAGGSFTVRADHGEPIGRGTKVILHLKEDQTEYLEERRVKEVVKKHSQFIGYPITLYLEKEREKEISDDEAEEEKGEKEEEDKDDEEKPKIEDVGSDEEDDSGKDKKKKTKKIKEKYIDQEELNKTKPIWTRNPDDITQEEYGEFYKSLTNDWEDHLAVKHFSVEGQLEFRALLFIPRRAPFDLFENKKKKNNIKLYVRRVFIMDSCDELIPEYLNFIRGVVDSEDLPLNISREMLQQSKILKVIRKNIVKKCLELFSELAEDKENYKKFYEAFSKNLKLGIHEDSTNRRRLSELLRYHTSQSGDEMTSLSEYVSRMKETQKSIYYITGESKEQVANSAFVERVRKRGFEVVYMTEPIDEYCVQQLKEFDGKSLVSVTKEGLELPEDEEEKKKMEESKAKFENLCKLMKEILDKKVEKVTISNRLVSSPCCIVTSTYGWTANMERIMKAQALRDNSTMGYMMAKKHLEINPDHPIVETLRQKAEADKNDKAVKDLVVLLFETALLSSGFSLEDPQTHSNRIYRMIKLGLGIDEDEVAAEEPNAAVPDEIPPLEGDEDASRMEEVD

On to `COc1cc2c(nc1-c1ccccc1)C(=O)C(N1CC1)=CC2=O`, for which, in [1], the concentration for 50% growth inhibition (GI50) is 0.525 µM, the LC50 was 4.9 µM and the TGI was 1.66 µM. Besides, in data set [2], the result was inactive.

Consider `Cc1ccc2c(n1)C(=O)C=C(N1CC1)C2=O`, for which, in data set [1], the GI50 was 0.513 µM, the LC50 is 7.94 µM and the TGI was 2.04 µM. For the same compound, the outcome in data set [2] was inactive.

As to `O=C1C=C(N2CC2)C(=O)c2nc(-c3ccccc3)ccc21`, in [1], the GI50 is 0.0851 µM, the LC50 is 17.8 µM and the TGI was 3.31 µM. In addition, the outcome in data set [2] was inactive.

Take `Cc1cc2c(nc1-c1ccccc1)C(=O)C=C(N1CC1)C2=O`: in data set [2], the outcome was inactive.

For `O=C1C(N2CCCC2)=CC(=O)c2nc(-c3ccccc3)ccc21`, the outcome (in the data set with NCI60; in data set [2]) was inactive. Also, the GI50 in data set [1] is 44.7 µM.

Turning to `COc1cc2c(nc1C)C(=O)C(N1CC1)=CC2=O`, in data set [1], the GI50 was 0.275 µM, the 50% lethal concentration (LC50) was 4.37 µM and the TGI is 0.832 µM. Also, in [2], the outcome was inactive.

In the case of `C=CCNC1=CC(=O)c2nc(-c3ccccc3)ccc2C1=O`, in data set [1], the 50% growth inhibitory concentration (GI50) is 1.91 µM, the LC50 is 43.7 µM and the TGI was 14.1 µM. Besides, the outcome in [2] was inactive.

For `COc1cc(-c2ccc3c(n2)C(=O)C=C(N2CC2)C3=O)cc(OC)c1OC`, in [1], it took 0.589 µM to inhibit growth by half (GI50), the 50% lethal concentration (LC50) was 5.5 µM and the TGI is 1.78 µM. Moreover, the outcome in [2] was inactive.

Regarding `COc1cc(-c2ccc3c(n2)C(=O)C(NCc2ccccc2)=CC3=O)cc(OC)c1OC`, the outcome (in the data set on HUVEC [3]; in the data set with NCI60; in [2]; in the data set with HUVEC [11]; in the data set on HUVEC [12]; with HUVEC [15]) was inactive. For the same compound, the result with HUVEC [16] was inactive. For the same compound, the Activity with HUVEC [4] is 14%; in the data set with HUVEC [5], 91%; in the data set with MCF7, 0.35 µg/mL; with HUVEC [6] it was 102%; in the data set with HUVEC [7], 118%; in the data set on HUVEC [8] it was 64%. Moreover, the Activity in the data set on HUVEC [9] was 50%; in the data set with NCI-H460, 0.43 µg/mL; in the data set with HUVEC [10] it was 50%; with HUVEC [13], 1.9 µg/mL; in the data set on HUVEC [14] it was 50%; in the data set on HUVEC [17] it was 75%. Moreover, halving of growth in [1] (GI50) required 2.69 µM. For the same compound, in data set [1], the TGI is 63.1 µM.

For the compound `O=C1C(N2CC2)=CC(=O)c2nc(-c3ccccc3)ccc21`, in data set [1], the GI50 was 0.0275 µM, the LC50 was 2.04 µM and the TGI was 0.324 µM. The result in data set [2] was inactive.

In the case of `COC1=CC(=O)c2nc(-c3cc(OC)c(OC)c(OC)c3)ccc2C1=O`, the outcome (in the data set with HUVEC [3]; in data set [2]; in the data set with HUVEC [11]; in the data set with HUVEC [12]; with HUVEC [14] (Homo sapiens); with HUVEC [15]) was inactive. Moreover, the result in the data set on HUVEC [16] was inactive. For the same compound, the Activity in the data set with HUVEC [4] is 23%; in the data set on HUVEC [5], 90%; in the data set on MCF7, 0.24 µg/mL; in the data set with HUVEC [6], 106%; in the data set with HUVEC [7], 117%; in the data set with HUVEC [8], 2%. Moreover, the Activity with HUVEC [9] was found to be 50%; in the data set on NCI-H460 it was 1.9 µg/mL; with HUVEC [10] it was 50%; in the data set with HUVEC [13], 0.28 µg/mL.

In the case of `COCCCNC1=CC(=O)c2nc(-c3ccccc3)ccc2C1=O`, in [1], the concentration for 50% growth inhibition (GI50) is 3.55 µM, the LC50 is 66.1 µM and the TGI is 19.1 µM. Besides, in [2], the result was inactive.

Take `COc1cc(-c2ccc3c(n2)C(=O)C=C(NCc2ccccc2)C3=O)cc(OC)c1OC`: the result (in the data set with HUVEC [3]; with NCI60; in data set [2]; with HUVEC [9] (Homo sapiens); in the data set on HUVEC [10] (Homo sapiens); in the data set on HUVEC [11]) was inactive. Also, the outcome with HUVEC [12], with HUVEC [14] (Homo sapiens), in the data set with HUVEC [15] and with HUVEC [16] was inactive. Moreover, the Activity stood at 13% with HUVEC [4]; 64% with HUVEC [5]; 0.52 µg/mL with MCF7; 104% with HUVEC [6]; 92% in the data set with HUVEC [7]; 64% in the data set on HUVEC [8]. Further, the results for the Activity in the data set with NCI-H460, with HUVEC [13] and in the data set on HUVEC [17] were 0.65 µg/mL, 1.9 µg/mL and 75%, respectively.

For the compound `O=C1C=C(NCc2ccccc2)C(=O)c2nc(-c3ccccc3)ccc21`, the result (in the data set with NCI60; in data set [2]) was inactive. Further, the GI50 in [1] was 33.1 µM.

Turning to `COc1cc(CNC2=CC(=O)c3ccc(-c4ccccc4)nc3C2=O)cc(OC)c1OC`, the outcome (in the data set on NCI60; in [2]) was inactive. Besides, in data set [1], growth was halved (GI50) at 57.5 µM.

For the compound `COCCCNC1=CC(=O)c2ccc(-c3ccccc3)nc2C1=O`, in data set [1], the GI50 was 5.5 µM, the LC50 is 70.8 µM and the TGI is 28.8 µM. Besides, the result in [2] was inactive.

Regarding `O=C1C(NCc2ccccc2)=CC(=O)c2nc(-c3ccccc3)ccc21`, in data set [1], the GI50 was 1.7 µM, the median lethal concentration (LC50) was 66.1 µM and the TGI is 15.5 µM. The result in data set [2] was inactive.

For the compound `O=C1C(N2CC2)=CC(=O)c2nc(-c3ccc(-c4ccccc4)cc3)ccc21`, in data set [1], the GI50 was 7.94 µM, the 50% lethal concentration (LC50) was 64.6 µM and the concentration for total growth inhibition (TGI) is 26.9 µM. Further, the result in data set [2] was inactive.

`COc1cc(CNC2=CC(=O)c3nc(-c4ccccc4)ccc3C2=O)cc(OC)c1OC`: in data set [1], halving of growth (GI50) required 2.34 µM, the LC50 is 66.1 µM and the TGI is 15.5 µM. Besides, in data set [2], the outcome was inactive.

A word on the GI50: it is the concentration giving 50% growth inhibition. One may read the LC50 as the concentration lethal to half of the exposed cells or organisms. Low readings indicate greater toxicity, high ones lower toxicity. What is called TGI is the concentration at which net growth stops.
